Measurements as given in PMC4629064 (Acta Pharmaceutica Sinica. B, 2014).
Values after ≈ are worked out from the molar mass of the structure shown. Values joined by “and” are separate entries in the source; they are usually repeats but may differ in a detail not shown here. Equal values may be shown once.

Experiments:
[1] = Solubility of BA and BA–PC in water or octanol; format: physicochemical; conditions: octanol, 37 °C, organic solvent or mixture, thermodynamic from solid
[2] = Dispersible uniformity and stability in water; format: physicochemical; conditions: dispersed in water, 37 °C
Method in brief: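 Free test compound dispersed in water by simple agitation, alongside its phospholipid complex and complex-loaded self-microemulsifying formulation (drug:phospholipid molar ratios 1:1, 1:1.5, 1:2). Samples held at 37 °C in a water bath. Drug in the upper solution quantified by UV spectrophotometry at 316 nm at 0, 4, 8, 12 and 24 h. Bottles inspected visually for bottom precipitate.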

[3] = Caco-2 cell permeation study; format: in vitro ADME; conditions: human, Caco-2, pH 6.8
Caco-2 cells = assay: Caco-2 cell permeation study; format: in vitro ADME; conditions: apical to basolateral, 187.5 μg/mL of BA, pH 6.8, 37 °C; mean±SD, n=3
[4] = system: intestine segments (duodenum and jejunum, ileum, colon); assay: In situ single-pass intestinal perfusion; format: in vivo, Sprague-Dawley rats; conditions: rat SPIP, 750 μg/mL BA in KR buffer pH 6.0, mean±SD, n=6
[5] = Oral bioavailability of BA–PC–SMEDDS and BA suspensions; conditions: both, Sprague-Dawley, rat, in vivo, 75 mg

solubility at 48 h [1]: 136 ± 12 µg/mL (≈ 305 µM)
Precipitate at the bottom of the bottles (visual) [2]: precipitates
Concentration of BA in the upper solution, initially ([2]; initially): nearly zero
Papp A→B at 180 min, 187.5 μg/mL [3]: 0.119 ± 0.092 ×10⁻⁶ cm/s
Papp B→A at 180 min, 187.5 μg/mL [3]: 0.365 ± 0.096 ×10⁻⁶ cm/s
efflux ratio at 180 min, 187.5 μg/mL [3]: 3.07
Peff, Colon ([4]; colon): 0.506±0.088 ×10^−4, cm/s
Peff, Duodenum+jejunum ([4]; duodenum+jejunum): 0.139±0.035 ^⁎ ×10^−4, cm/s
Peff, Ileum ([4]; ileum): 0.252±0.081 ^⁎ ×10^−4, cm/s
AUC [5]: 7610 ± 1580 ng·h/mL
Cmax [5]: 1840 ± 470 ng/mL
Tmax [5]: 1.5 h
SMILES: O=C(O)[C@H]1O[C@@H](Oc2cc3oc(-c4ccccc4)cc(=O)c3c(O)c2O)[C@H](O)[C@@H](O)[C@@H]1O [BA, 5,6-dihydroxy-4-oxygen-2-phenyl-4H-1-benzopyran-7-β-D-glucopyranoseacid]
Papp through Caco-2 monolayer (Caco-2 cells): 0.037 ×10^−6, cm/s and 0.037±0.012 ×10^−6, cm/s
